Assay results published in ChEMBL document CHEMBL4428065, “Fulvestrant-3 Boronic Acid (ZB716): An Orally Bioavailable Selective Estrogen Receptor Downregulator (SERD)” (J Med Chem, 2016).
Activity calls are given as the source filed them. No cut-off for these calls is given here.

Tests used:
T47D [1] = assay: Antiproliferative activity against human T47D cells after 5 days by coulter counter analysis; assay type: functional, cell-based; details: 120 h
Procedure, shortened: (§1)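 Cells plated at 50000/well in 5% FBS phenol red-free DMEM; treated with six concentrations from 10−10 to 10−5 M for 5 days, DMSO vehicle controls. Viable cells counted by Coulter counter; survival ratio = treated/vehicle viable cells (control 100%). IC50 derived from dose–response curves. Cultures at 37 °C, 5% CO2.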

T47D [2] = assay: Antiproliferative activity against human tamoxifen-resistant T47D cells over-expressing PKC-alpha after 5 days by coulter counter analysis; assay type: functional, cell-based; details: 120 h; procedure, shortened: as §1
[3] = target: T1, Estrogen receptor (Homo sapiens) (UniProt P03372); assay: Antiestrogenic activity at estrogen receptor in human T47D-KBluc cells assessed as inhibition of estradiol activity by luciferase reporter gene assay relative to estradiol control; assay type: cell-based
T1 sequence (whole entry): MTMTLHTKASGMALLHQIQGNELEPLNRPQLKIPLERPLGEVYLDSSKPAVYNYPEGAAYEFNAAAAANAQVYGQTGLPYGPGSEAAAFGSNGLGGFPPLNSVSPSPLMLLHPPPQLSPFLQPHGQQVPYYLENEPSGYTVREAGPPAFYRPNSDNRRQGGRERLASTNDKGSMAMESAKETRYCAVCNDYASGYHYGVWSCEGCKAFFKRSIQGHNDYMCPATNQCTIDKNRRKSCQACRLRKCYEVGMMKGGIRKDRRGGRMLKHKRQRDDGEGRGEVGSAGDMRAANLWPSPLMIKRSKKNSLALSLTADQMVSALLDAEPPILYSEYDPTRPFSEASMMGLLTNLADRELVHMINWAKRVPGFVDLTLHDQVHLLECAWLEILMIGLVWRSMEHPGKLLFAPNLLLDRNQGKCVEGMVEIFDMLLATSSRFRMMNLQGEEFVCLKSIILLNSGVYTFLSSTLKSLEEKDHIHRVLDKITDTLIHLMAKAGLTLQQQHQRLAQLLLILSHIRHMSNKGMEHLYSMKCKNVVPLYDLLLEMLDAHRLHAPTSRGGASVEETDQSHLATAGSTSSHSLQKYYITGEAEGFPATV
Procedure, shortened: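 T47D-kb-Luc cells stably carry an ERE-driven firefly luciferase. Antagonism was read as inhibition of the signal induced by 0.01 nM estradiol, testing 0.1, 1 and 10 nM. Luminescence was normalized to the estradiol control, run in quadruplicate in at least three separate experiments, and given as mean ± SD.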

MCF7 [4] = assay: Antiproliferative activity against human MCF7 cells after 5 days by coulter counter analysis; assay type: functional, cell-based; details: MCF7, 120 h
Procedure, shortened: (§2)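 Cells were plated at 50000/well in 5% FBS phenol red-free DMEM. The tamoxifen-resistant line came from prolonged 4-hydroxytamoxifen exposure of MCF-7. Cells were treated 5 days at six concentrations from 10−10 to 10−5 M, with DMSO vehicle. Viable cells were counted by Coulter counter, survival expressed relative to vehicle, and IC50 taken from dose-response curves.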

MCF7 [5] = assay: Antiproliferative activity against human tamoxifen-resistant MCF7 cells after 5 days by coulter counter analysis; assay type: functional, cell-based; details: MCF7, 120 h; procedure, shortened: as §2
[6] = target: T1, Estrogen receptor (Homo sapiens); assay: (§3) Downregulation of ER-alpha expression in human T47D cells measured after 5 days by Western blot analysis; assay type: cell-based
[7] = target: T1, Estrogen receptor (Homo sapiens); assay: (§4) Downregulation of ER-alpha expression in human tamoxifen-resistant T47D cells over-expressing PKC-alpha measured after 5 days by Western blot analysis; assay type: cell-based
[8] = Half life in C57BL/6 mouse at 8.3 mg/kg, sc by HPLC-MS/MS analysis; assay type: ADME, organism-based; details: in vivo
[9] = Cmax in C57BL/6 mouse at 8.3 mg/kg, sc by HPLC-MS/MS analysis; assay type: ADME, organism-based; set-up: dose 8.3 mg/kg, route subcutaneous; details: in vivo
[10] = AUC in C57BL/6 mouse at 8.3 mg/kg, sc by HPLC-MS/MS analysis; assay type: ADME, organism-based; details: in vivo
[11] = target: T1, Estrogen receptor (Homo sapiens); assay: Antagonistic activity at estrogen receptor in human MCF7 cells assessed as suppression of PGR expression 10^-8 to 10^-7 M measured after 48 hrs by real-time PCR analysis; assay type: cell-based
Procedure, shortened: (§5)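 MCF-7 cells were seeded in DMEM with 5% FBS, then switched to phenol red-free DMEM with 5% charcoal-stripped FBS for 48 h. They were treated 48 h with vehicle, E2, or test compound + E2. Expression was measured by real-time PCR, with fold change calculated by 2^−ΔΔCt normalized to five reference genes (18S rRNA, HPRT1, RPL13A, GAPDH, ACTB).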

[12] = target: T1, Estrogen receptor (Homo sapiens); assay: Antagonistic activity at estrogen receptor in human MCF7 cells assessed as suppression of EGR3 expression at 10^-8 to 10^-7 M measured after 48 hrs by real-time PCR analysis; assay type: cell-based; procedure, shortened: as §5
[13] = target: T1, Estrogen receptor (Homo sapiens); assay: Antagonistic activity at estrogen receptor in human MCF7 cells assessed as suppression of PDZK1 expression 10^-8 to 10^-7 M measured after 48 hrs by real-time PCR analysis; assay type: cell-based; procedure, shortened: as §5
[14] = target: T1, Estrogen receptor (Homo sapiens); assay: Antagonistic activity at estrogen receptor in human MCF7 cells assessed as suppression of TFF1 expression 10^-8 to 10^-7 M measured after 48 hrs by real-time PCR analysis; assay type: cell-based; procedure, shortened: as §5
[15] = target: T1, Estrogen receptor (Homo sapiens); assay: Antagonistic activity at estrogen receptor in human MCF7 cells assessed as suppression of WISP1 expression 10^-8 to 10^-7 M measured after 48 hrs by real-time PCR analysis; assay type: cell-based; procedure, shortened: as §5
Estrogen receptor [16] = target: T2, Estrogen receptor (Homo sapiens, UniProt P03372); assay: Displacement of fluoromone ligand from recombinant ER-alpha (unknown origin) by LanthaScreen TR-FRET assay
T2 sequence (P03372 whole entry): T1 sequence (whole entry)
Procedure, shortened: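 Competitive TR-FRET binding with recombinant ERα, in which test compound displaces a fluormone tracer. Six to ten concentrations spanning the IC50 were tested in quadruplicate, and IC50 was taken from the competition curves.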

Estrogen receptor [17] = target: T2, Estrogen receptor; assay: as §3; assay type: cell-based
Estrogen receptor [18] = target: T2, Estrogen receptor; assay: as §4; assay type: cell-based
[19] = Half life in C57BL/6 mouse at 8.3 mg/kg administered through oral gavage by HPLC-MS/MS analysis; assay type: ADME, organism-based; details: in vivo
Procedure, shortened: (§6)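 Female C57BL/6 mice, n = 5, given a single 8.3 mg/kg oral gavage in PBS/ethanol. Orbital sinus blood was drawn into EDTA at 1, 3, 6, 24 and 48 h, with each group sampled once. Analysis by UPLC-MS/MS on a C18 column with a water/acetonitrile 0.05% formic acid gradient.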

[20] = Cmax in C57BL/6 mouse at 8.3 mg/kg administered through oral gavage by HPLC-MS/MS analysis; assay type: ADME, organism-based; set-up: dose 8.3 mg/kg, route oral; details: in vivo; procedure, shortened: as §6
[21] = AUC in C57BL/6 mouse at 8.3 mg/kg administered through oral gavage by HPLC-MS/MS analysis; assay type: ADME, organism-based; details: in vivo; procedure, shortened: as §6

CC/C(=C(\c1ccc(O)cc1)c1ccc(OCCN(C)C)cc1)c1ccccc1 [AFIMOXIFENE]
IC50 (T47D [1]): 24 nM | IC50 (T47D [2]): 540 nM

C[C@]12CC[C@@H]3c4ccc(O)cc4C[C@@H](CCCCCCCCC[S+]([O-])CCCC(F)(F)C(F)(F)F)[C@H]3[C@@H]1CC[C@@H]2O (stereo not given in full) [FULVESTRANT]
inhibition [3]: Dose-dependent effect | IC50 (MCF7 [4]): 1.5 nM | IC50 (T47D [1]): 1.2 nM | IC50 (MCF7 [5]): 44 nM | IC50 (T47D [2]): 42 nM | inhibition [6]: Dose-dependent effect | inhibition [7]: Dose-dependent effect | half-life [8]: 14 h | Cmax [9]: 15.2 ng/mL | AUC [10]: 158 ng·h/mL

C[C@]12CC[C@@H]3c4ccc(B(O)O)cc4C[C@@H](CCCCCCCCC[S+]([O-])CCCC(F)(F)C(F)(F)F)[C@H]3[C@@H]1CC[C@@H]2O (stereo not given in full) [ZB-716]
inhibition [11]: Active | inhibition [12]: Active | inhibition [13]: Active | inhibition [3]: Dose-dependent effect | inhibition [14]: Active | inhibition [15]: Active | IC50 (MCF7 [4]): 3.2 nM | IC50 (T47D [1]): 6.1 nM | IC50 (MCF7 [5]): 69 nM | IC50 (T47D [2]): 37 nM | IC50 (Estrogen receptor [16]): 4.1 nM | inhibition [6]: Dose-dependent effect | IC50 (Estrogen receptor [17]): 7.8 nM | inhibition [7]: Dose-dependent effect | IC50 (Estrogen receptor [18]): 12.7 nM | t1/2 [19]: 23.5 h | Cmax [20]: 169.8 ng/mL | AUC [21]: 2547.1 ng·h/mL
